How the values were obtained:
[1] = target: T1, Bifunctional epoxide hydrolase 2 (Mus musculus, UniProt P34914); assay: Inhibitory activity against murine soluble epoxide hydrolase; N/A = could not be determined because of above the highest concentration (500 uM) of inhibitor tested.
T1 sequence (P34914 whole entry): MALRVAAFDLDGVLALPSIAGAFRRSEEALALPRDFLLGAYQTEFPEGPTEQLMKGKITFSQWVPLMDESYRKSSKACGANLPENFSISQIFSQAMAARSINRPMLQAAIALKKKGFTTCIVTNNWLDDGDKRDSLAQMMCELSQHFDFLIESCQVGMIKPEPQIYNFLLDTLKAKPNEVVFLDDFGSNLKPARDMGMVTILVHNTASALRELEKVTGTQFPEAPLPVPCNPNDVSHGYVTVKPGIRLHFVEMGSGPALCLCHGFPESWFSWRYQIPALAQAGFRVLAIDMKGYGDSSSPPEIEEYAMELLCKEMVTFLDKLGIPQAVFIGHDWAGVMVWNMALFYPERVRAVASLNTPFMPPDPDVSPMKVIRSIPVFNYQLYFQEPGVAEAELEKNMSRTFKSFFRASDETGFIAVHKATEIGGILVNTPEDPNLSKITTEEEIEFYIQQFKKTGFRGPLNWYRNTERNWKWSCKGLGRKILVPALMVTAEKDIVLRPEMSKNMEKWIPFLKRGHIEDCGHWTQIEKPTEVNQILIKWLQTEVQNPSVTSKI
Procedure, shortened: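 Mouse sEH expressed in baculovirus and affinity-purified (at least 97% pure by SDS-PAGE, no esterase or glutathione transferase activity). 0.10 µM enzyme held with inhibitor 5 min at 30 °C in pH 7.4 sodium phosphate buffer. Then 40 µM racemic 4-nitrophenyl-trans-2,3-epoxy-3-phenylpropyl carbonate added; 4-nitrophenolate followed at 405 nm for 1 min. Done in triplicate up to 500 µM inhibitor. IC50 regressed from at least five points bracketing the midpoint.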

[2] = target: T2, Bifunctional epoxide hydrolase 2 (Homo sapiens, UniProt P34913); assay: Inhibitory activity against human soluble epoxide hydrolase; N/A = could not be determined because of above the highest concentration (500 uM) of inhibitor tested.
T2 sequence (P34913 whole entry): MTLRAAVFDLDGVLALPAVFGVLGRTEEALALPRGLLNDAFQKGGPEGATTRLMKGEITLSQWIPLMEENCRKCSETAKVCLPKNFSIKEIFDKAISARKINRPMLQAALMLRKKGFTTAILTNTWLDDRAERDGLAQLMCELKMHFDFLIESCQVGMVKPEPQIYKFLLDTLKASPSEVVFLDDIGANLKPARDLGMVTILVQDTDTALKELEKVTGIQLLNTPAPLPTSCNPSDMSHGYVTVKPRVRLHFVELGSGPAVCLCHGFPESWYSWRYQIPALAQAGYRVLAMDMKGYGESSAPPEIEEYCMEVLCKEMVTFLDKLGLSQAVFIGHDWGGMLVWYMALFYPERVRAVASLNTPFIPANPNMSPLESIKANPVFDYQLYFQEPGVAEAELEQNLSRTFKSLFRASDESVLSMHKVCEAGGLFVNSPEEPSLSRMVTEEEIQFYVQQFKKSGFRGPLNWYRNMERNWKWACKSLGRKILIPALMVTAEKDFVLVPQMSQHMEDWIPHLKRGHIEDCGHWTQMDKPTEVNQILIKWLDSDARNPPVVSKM
Procedure, shortened: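 Recombinant human sEH made in baculovirus and affinity-purified (at least 97% pure, no detectable esterase or glutathione transferase activity). 0.20 µM enzyme preincubated with inhibitor for 5 min at 30 °C in pH 7.4 sodium phosphate buffer. Substrate: 40 µM racemic 4-nitrophenyl-trans-2,3-epoxy-3-phenylpropyl carbonate. 4-Nitrophenolate read at 405 nm over 1 min. Triplicate runs; top concentration 500 µM. IC50 by regression of at least five points, with at least two on each side in the linear region.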

With `CN(C)C(=O)N(CCCCCC(=O)O)c1ccc(Cl)c(Cl)c1` the IC50 [1] was “Not Active” and the IC50 [2] was “Not Active”.
For `CCCCCCNC(=O)NC`, the IC50 [2] was “Not Active”.

From ChEMBL document CHEMBL1136721, “QSAR and classification of murine and human soluble epoxide hydrolase inhibition by urea-like compounds” (J Med Chem, 2003)
